According to ChEMBL document CHEMBL1152541, “Staurosporine tethered peptide ligands that target cAMP-dependent protein kinase (PKA): optimization and selectivity profiling” (Bioorg Med Chem, 2009):
*1 amine or outer side, *2 acyl side, *3 side chain or, on linkers, in order; H or OH if unused. Where a SMILES comes first, the peptide text is derived from it. Bridges are numbered along the chain shown (N, C = ends). [ ]: non-standard residue; d: D form. The star is where a group is joined. Staurosporine = CO[C@@H]1[C@H](N(C)*)C[C@H]2O[C@]1(C)n1c3ccccc3c3c4c(c5c6ccccc6n2c5c31)C(=O)NC4; Suc = O=C(CCC(=O)[*:2])[*:1]; Dap = NC[C@H](N)C(=O)O; βAla = NCCC(=O)O

Experiments:
[1] = target: Mitogen-activated protein kinase 3 (Homo sapiens) (UniProt P27361); test: Binding affinity to human ERK1 at 500 nM by cell-based competition binding assay relative to control in presence of DTT
Chain of Mitogen-activated protein kinase 3 (Homo sapiens) (P27361 whole entry): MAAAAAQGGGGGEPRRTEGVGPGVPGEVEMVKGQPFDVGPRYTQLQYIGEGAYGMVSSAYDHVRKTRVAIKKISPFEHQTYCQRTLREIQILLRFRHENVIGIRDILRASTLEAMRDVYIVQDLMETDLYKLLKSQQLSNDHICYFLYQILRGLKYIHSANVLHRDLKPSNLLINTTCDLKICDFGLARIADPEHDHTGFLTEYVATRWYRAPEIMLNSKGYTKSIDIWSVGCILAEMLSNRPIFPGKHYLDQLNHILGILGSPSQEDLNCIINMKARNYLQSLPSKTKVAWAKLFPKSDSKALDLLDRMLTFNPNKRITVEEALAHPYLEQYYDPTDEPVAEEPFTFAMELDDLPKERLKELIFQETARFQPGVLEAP
Procedure, shortened: (§1)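 Commercial (Ambit) competitive kinase-binding panel of 90 kinases measured the binding profile. Run under reducing conditions of 7.5 mM DTT. Binding is expressed relative to control.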

[2] = target: T1, Activin receptor type-1B (Homo sapiens) (UniProt P36896); test: Binding affinity to human ACVR1B at 500 nM by cell-based competition binding assay relative to control in presence of DTT
T1 sequence (whole entry): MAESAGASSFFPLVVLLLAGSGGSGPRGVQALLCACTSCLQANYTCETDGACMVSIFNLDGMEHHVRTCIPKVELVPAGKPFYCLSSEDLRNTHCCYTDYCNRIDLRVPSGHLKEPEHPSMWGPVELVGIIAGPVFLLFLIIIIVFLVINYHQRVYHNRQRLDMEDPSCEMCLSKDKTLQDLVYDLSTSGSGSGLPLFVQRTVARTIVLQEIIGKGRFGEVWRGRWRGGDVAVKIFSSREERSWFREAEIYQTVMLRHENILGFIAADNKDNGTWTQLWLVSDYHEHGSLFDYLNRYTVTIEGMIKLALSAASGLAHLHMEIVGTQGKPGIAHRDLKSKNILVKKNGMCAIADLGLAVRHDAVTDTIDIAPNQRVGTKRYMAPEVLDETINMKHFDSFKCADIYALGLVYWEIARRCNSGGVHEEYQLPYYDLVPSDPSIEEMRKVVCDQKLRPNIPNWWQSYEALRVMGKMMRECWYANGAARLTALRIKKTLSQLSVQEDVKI
Procedure, shortened: (§2)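 Kinase binding profiling ran on a commercial (Ambit) competitive binding screen against a panel of 90 kinases. The screen used reducing conditions with 7.5 mM DTT. To withstand the DTT, the bivalent ligand was tested as its amide isostere, with the disulfide replaced. A staurosporine derivative carrying a 3 β-alanine linker was run as the reference compound.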

[3] = target: Atypical kinase COQ8A, mitochondrial (Homo sapiens) (UniProt Q8NI60); test: Binding affinity to human ADCK3 at 500 nM by cell-based competition binding assay relative to control in presence of DTT; procedure, shortened: as §2
Chain of Atypical kinase COQ8A, mitochondrial (Homo sapiens) (Q8NI60 163-647 limits assumed): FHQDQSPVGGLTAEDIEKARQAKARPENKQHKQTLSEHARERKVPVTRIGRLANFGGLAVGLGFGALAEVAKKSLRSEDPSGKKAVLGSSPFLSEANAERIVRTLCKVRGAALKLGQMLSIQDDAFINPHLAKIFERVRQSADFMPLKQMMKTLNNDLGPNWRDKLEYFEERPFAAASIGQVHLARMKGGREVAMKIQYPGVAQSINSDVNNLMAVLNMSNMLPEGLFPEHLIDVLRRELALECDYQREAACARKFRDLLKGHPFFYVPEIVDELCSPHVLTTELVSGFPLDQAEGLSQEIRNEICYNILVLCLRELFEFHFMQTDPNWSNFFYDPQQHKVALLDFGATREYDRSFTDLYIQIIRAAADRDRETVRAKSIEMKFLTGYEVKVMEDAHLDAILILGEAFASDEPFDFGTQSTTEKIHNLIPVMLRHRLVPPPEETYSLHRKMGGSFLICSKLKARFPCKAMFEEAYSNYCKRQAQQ

[4] = target: Cyclin-dependent kinase 2 (Homo sapiens) (UniProt P24941); test: Ratio of compound to staurosporine binding affinity to human CDK2 in presence of DTT
[5] = target: Serine/threonine-protein kinase PAK 4 (Homo sapiens) (UniProt O96013); test: Binding affinity to human PAK4 at 500 nM by cell-based competition binding assay relative to control in presence of DTT
Chain of Serine/threonine-protein kinase PAK 4 (Homo sapiens) (O96013 whole entry, looked up): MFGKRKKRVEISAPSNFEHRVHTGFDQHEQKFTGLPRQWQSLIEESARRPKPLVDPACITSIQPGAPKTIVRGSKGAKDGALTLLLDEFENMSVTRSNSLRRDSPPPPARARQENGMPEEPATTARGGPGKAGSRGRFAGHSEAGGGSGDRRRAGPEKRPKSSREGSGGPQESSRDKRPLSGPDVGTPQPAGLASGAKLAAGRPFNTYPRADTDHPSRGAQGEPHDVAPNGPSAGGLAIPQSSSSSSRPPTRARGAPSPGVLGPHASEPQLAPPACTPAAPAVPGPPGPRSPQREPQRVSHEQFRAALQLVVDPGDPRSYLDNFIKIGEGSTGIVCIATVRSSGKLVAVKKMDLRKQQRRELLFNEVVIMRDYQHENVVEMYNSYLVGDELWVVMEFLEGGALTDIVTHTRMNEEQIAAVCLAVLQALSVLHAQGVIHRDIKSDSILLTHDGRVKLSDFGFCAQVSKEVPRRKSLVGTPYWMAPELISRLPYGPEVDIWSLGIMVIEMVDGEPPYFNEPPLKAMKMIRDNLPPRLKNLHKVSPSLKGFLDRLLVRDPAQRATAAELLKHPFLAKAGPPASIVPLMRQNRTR

[6] = target: Receptor tyrosine-protein kinase erbB-4 (Homo sapiens) (UniProt Q15303); test: Binding affinity to human ERBB4 at 200 nM by cell-based competition binding assay relative to control in presence of DTT; procedure, shortened: as §1
[7] = target: Mitogen-activated protein kinase 3 (Homo sapiens) (UniProt P27361); test: Binding affinity to human ERK1 at 200 nM by cell-based competition binding assay relative to control in presence of DTT; procedure, shortened: as §1
[8] = system: Mast/stem cell growth factor receptor Kit (Homo sapiens), P10721 [D816V]; test: Binding affinity to human KIT D816V mutant at 200 nM by cell-based competition binding assay relative to control in presence of DTT
Chain of Mast/stem cell growth factor receptor Kit (Homo sapiens), P10721 [D816V] (P10721 whole entry D816V): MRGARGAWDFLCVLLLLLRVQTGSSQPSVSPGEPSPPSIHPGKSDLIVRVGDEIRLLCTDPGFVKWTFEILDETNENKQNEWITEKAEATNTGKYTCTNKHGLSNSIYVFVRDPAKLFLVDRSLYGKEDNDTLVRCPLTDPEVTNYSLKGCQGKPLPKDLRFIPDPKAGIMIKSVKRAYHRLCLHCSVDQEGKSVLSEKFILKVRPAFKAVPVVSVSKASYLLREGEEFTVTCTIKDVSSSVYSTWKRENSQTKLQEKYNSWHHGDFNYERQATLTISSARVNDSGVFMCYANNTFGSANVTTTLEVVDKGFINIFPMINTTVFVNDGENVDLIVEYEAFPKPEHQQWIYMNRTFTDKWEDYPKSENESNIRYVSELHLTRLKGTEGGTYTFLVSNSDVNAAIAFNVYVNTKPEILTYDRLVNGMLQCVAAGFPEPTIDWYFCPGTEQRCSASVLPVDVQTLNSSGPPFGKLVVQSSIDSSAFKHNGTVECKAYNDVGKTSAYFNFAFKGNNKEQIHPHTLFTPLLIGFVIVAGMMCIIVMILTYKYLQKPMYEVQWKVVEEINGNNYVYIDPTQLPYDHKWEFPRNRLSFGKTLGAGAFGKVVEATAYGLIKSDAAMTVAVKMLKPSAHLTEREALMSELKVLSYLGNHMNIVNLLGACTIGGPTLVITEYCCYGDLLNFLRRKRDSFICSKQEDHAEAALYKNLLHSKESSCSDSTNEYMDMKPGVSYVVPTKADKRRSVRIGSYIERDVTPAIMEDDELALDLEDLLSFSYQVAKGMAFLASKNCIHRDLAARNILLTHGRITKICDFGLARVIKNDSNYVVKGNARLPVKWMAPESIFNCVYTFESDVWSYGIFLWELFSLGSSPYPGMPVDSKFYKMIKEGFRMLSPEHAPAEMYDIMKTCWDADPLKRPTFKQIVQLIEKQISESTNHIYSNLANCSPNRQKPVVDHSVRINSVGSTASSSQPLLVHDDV
Procedure, shortened: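 Competition binding screen (Ambit) across a panel of 90 kinases, scoring test ligand displacement of each kinase's binding relative to control. The screen ran under reducing conditions with 7.5 mM DTT.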

[9] = target: Hepatocyte growth factor receptor (Homo sapiens) (UniProt P08581); test: Binding affinity to human MET at 200 nM by cell-based competition binding assay relative to control in presence of DTT
[10] = target: Mitogen-activated protein kinase 14 (Homo sapiens) (UniProt Q16539); test: Binding affinity to human p38alpha at 200 nM by cell-based competition binding assay relative to control in presence of DTT
Chain of Mitogen-activated protein kinase 14 (Homo sapiens) (Q16539 whole entry): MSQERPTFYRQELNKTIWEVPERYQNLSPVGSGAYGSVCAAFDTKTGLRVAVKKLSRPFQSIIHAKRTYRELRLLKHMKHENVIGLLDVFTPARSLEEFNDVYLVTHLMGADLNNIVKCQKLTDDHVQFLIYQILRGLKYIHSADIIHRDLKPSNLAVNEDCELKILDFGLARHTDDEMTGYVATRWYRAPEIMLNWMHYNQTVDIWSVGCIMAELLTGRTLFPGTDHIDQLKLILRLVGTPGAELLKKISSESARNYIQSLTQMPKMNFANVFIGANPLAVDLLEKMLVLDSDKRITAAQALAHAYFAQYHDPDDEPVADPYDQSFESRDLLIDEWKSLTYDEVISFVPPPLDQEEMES

[11] = target: Serine/threonine-protein kinase PAK 2 (Homo sapiens) (UniProt Q13177); test: Binding affinity to human PAK2 at 200 nM by cell-based competition binding assay relative to control in presence of DTT
[12] = target: Serine/threonine-protein kinase PAK 4 (Homo sapiens) (UniProt O96013); test: Binding affinity to human PAK4 at 200 nM by cell-based competition binding assay relative to control in presence of DTT
[13] = target: Serine/threonine-protein kinase pim-2 (Homo sapiens) (UniProt Q9P1W9); test: Binding affinity to human PIM2 at 200 nM by cell-based competition binding assay relative to control in presence of DTT
Chain of Serine/threonine-protein kinase pim-2 (Homo sapiens) (Q9P1W9 whole entry, looked up): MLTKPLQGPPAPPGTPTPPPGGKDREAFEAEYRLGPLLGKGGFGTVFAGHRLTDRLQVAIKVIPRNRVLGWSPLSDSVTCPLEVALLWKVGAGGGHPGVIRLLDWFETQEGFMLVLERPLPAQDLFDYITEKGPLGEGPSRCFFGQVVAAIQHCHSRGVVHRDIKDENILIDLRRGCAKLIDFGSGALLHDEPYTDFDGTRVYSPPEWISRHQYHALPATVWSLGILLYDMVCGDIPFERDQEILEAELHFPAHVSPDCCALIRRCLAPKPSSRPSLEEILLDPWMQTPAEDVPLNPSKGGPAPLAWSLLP

[14] = target: Cyclin-dependent kinase 9 (Homo sapiens) (UniProt P50750); test: Binding affinity to human CDK9 at 200 nM by cell-based competition binding assay relative to control in presence of DTT; procedure, shortened: as §1
Chain of Cyclin-dependent kinase 9 (Homo sapiens) (P50750 whole entry, canonical isoform): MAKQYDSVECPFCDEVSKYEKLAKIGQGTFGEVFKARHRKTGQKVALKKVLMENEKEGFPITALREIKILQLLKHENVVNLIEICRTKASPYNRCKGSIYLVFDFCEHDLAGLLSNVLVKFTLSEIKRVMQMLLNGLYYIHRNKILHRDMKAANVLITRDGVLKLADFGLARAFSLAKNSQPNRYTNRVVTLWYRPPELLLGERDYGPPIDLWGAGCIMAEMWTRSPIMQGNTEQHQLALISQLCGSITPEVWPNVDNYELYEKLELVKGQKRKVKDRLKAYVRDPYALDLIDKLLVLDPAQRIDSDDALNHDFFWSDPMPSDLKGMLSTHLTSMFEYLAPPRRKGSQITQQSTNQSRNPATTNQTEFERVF

[15] = target: T2, NUAK family SNF1-like kinase 2 (Homo sapiens) (UniProt Q9H093); test: Binding affinity to human SNARK at 200 nM by cell-based competition binding assay relative to control in presence of DTT
T2 sequence (whole entry): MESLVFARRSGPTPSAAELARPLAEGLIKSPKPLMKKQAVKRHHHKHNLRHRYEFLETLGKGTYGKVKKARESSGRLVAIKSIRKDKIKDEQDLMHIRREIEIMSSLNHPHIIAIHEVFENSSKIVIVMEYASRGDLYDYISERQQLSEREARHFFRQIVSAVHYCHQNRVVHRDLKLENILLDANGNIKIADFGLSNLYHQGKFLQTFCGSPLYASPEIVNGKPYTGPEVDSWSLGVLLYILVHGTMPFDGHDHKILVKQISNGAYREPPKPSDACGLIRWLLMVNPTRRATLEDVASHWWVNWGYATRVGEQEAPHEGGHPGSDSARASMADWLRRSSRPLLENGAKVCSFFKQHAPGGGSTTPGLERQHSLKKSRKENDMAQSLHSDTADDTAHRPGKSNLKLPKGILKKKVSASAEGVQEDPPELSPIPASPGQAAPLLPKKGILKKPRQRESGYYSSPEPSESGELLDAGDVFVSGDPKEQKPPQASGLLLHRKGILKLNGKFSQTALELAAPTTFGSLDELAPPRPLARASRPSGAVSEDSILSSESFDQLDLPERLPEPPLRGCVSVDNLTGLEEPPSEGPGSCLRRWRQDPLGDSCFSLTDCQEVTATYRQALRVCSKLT

[16] = target: Cyclin-dependent kinase 9 (Homo sapiens) (UniProt P50750); test: Binding affinity to human CDK9 at 50 nM by cell-based competition binding assay relative to control in presence of DTT; procedure, shortened: as §1
[17] = target: Casein kinase I isoform delta (Homo sapiens) (UniProt P48730); test: Binding affinity to human CSNK1D at 50 nM by cell-based competition binding assay relative to control in presence of DTT; procedure, shortened: as §1
Chain of Casein kinase I isoform delta (Homo sapiens) (P48730 whole entry, looked up, canonical isoform): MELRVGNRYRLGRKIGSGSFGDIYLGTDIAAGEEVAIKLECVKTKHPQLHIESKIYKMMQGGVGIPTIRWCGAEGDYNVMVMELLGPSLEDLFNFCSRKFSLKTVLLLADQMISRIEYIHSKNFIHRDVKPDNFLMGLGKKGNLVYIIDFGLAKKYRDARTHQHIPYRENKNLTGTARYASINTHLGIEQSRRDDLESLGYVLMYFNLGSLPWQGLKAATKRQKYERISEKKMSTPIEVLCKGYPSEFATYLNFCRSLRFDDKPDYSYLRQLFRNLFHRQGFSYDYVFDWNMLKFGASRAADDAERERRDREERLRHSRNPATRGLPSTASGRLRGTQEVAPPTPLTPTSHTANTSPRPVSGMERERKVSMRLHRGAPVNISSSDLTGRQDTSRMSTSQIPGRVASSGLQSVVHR

[18] = target: Mitogen-activated protein kinase kinase kinase 9 (Homo sapiens) (UniProt P80192); test: Binding affinity to human MLK1 at 50 nM by cell-based competition binding assay relative to control in presence of DTT
Chain of Mitogen-activated protein kinase kinase kinase 9 (Homo sapiens) (P80192 whole entry, looked up): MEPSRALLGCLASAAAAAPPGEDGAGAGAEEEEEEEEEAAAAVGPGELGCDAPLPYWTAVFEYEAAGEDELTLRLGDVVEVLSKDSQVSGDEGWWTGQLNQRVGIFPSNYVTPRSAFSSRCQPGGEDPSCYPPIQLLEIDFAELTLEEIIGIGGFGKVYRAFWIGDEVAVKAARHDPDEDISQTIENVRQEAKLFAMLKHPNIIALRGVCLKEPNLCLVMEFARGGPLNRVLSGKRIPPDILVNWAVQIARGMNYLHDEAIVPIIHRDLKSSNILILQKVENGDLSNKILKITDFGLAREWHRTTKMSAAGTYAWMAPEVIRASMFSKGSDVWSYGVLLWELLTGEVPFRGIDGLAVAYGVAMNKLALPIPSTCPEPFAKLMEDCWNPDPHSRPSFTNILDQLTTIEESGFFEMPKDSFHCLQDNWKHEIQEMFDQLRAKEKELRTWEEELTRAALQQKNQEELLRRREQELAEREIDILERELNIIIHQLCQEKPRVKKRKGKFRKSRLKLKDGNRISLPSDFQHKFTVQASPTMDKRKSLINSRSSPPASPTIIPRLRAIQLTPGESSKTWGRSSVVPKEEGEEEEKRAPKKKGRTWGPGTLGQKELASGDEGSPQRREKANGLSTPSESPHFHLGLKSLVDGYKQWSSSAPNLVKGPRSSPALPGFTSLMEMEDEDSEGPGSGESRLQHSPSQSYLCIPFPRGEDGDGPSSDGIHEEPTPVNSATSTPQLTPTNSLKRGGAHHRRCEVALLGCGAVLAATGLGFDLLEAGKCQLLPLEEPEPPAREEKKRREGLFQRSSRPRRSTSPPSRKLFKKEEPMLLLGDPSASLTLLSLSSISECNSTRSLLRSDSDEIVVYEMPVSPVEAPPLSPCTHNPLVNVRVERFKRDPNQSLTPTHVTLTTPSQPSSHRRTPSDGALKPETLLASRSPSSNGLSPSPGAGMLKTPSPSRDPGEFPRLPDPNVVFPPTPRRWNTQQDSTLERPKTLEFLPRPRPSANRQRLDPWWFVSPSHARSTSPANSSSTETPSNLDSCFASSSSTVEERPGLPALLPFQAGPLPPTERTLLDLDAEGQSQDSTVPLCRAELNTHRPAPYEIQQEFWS

How did the Activity [1] turn out when CO[C@@H]1[C@H](N(C)C(=O)CCC(=O)NCCC(=O)NCCC(=O)NCCC(N)=O)C[C@H]2O[C@]1(C)n1c3ccccc3c3c4c(c5c6ccccc6n2c5c31)C(=O)NC4 was run?
Its Activity is 100%.

And the Activity [2]?
The Activity was 87%.

What about the Activity [3] of the same compound?
Its Activity is 91%.

And the Selectivity ratio [4]?
The Selectivity ratio was 50.

What about the Activity [5] of the same compound?
Its Activity is 34%.

CO[C@@H]1[C@H](N(C)C(=O)CCC(=O)NCCC(=O)NCCC(=O)NCCC(=O)NCCC(=O)NCCC(=O)NCCC(=O)NCCC(=O)N[C@H]2CSSC[C@@H](C(=O)NCC(N)=O)NC(=O)CNC(=O)[C@H](Cc3ccccc3)NC(=O)[C@H](C(C)C)NC(=O)[C@H](CCCNC(=N)N)NC(=O)[C@H](Cc3ccccc3)NC(=O)[C@H](C(C)C)NC2=O)C[C@H]2O[C@]1(C)n1c3ccccc3c3c4c(c5c6ccccc6n2c5c31)C(=O)NC4 ({Staurosporine-Suc-βAla-βAla-βAla-βAla-βAla-βAla-βAla}-CVFRVFGCG-NH2; disulfide 1-8) was tested. Which Activity [6] did it give?
The Activity was 100%.

And the Activity [7]?
Its Activity is 100%.

And the Activity [8]?
Its Activity is 0.65%.

And the Activity [9]?
Its Activity is 77%.

And the Activity [10]?
Its Activity is 89%.

What about the Activity [11] of the same compound?
Its Activity is 36%.

And the Activity [12]?
Its Activity is 40%.

What about the Activity [13] of the same compound?
Its Activity is 100%.

What about the Activity [14] of the same compound?
The Activity was 100%.

What about the Activity [15] of the same compound?
Its Activity is 0.45%.

Which results are given for CO[C@@H]1[C@H](N(C)C(=O)CCC(=O)NCCC(=O)NCCC(=O)NCCC(=O)NCCC(=O)NCCC(=O)NCCC(=O)NCCC(=O)N[C@H]2CNC(=O)C[C@@H](C(N)=O)NC(=O)CNC(=O)[C@H](Cc3ccccc3)NC(=O)[C@H](C(C)C)NC(=O)[C@H](CCCNC(=N)N)NC(=O)[C@H](Cc3ccccc3)NC(=O)[C@H](C(C)C)NC2=O)C[C@H]2O[C@]1(C)n1c3ccccc3c3c4c(c5c6ccccc6n2c5c31)C(=O)NC4 ({Staurosporine-Suc-βAla-βAla-βAla-βAla-βAla-βAla-βAla}-[Dap]VFRVFGD-NH2; lactam 1-8)?
Activity [16]: 99%; Activity [17]: 100%; Activity [18]: 5.5%
